Laboratory results taken from ChEMBL document CHEMBL4715802, “Novel Irreversible Agonists Acting at the A Adenosine Receptor” (J Med Chem, 2016).
Activity calls are given as the source filed them. The calls are words filed in the database; no cut-off is given here.

Assays:
[1] = biological target: T1, Adenosine receptor A1 (Homo sapiens) (UniProt P30542); experiment: Binding affinity to human adenosine A1 receptor expressed in NECA-pre-treated Flp-In-CHO cell membranes assessed as [35S]GTP-gamma-S incorporation level at 10 uM incubated for 40 mins followed by washing by liquid scintillation counting; conditions: Cell membrane
T1 sequence (whole entry): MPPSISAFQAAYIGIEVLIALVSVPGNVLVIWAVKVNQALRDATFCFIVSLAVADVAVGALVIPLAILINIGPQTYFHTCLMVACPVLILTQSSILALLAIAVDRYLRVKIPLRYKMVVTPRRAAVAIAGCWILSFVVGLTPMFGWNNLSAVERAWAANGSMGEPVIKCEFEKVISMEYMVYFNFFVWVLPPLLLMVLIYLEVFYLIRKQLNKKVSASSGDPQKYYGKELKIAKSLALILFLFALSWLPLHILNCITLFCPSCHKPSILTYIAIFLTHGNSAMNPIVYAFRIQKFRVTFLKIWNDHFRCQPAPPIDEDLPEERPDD
Procedure, shortened: (§1)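 Membranes were pretreated with 10 µM ligand and washed as for the [3H]DPCPX assay. […] 300 pM [35S]GTPγS was then added for 40 min at 20°C, followed by filtration and counting. Values are normalised to NECA-stimulated vehicle-pretreated membranes.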

[2] = biological target: T1, Adenosine receptor A1 (Homo sapiens); experiment: Irreversible agonist activity at human adenosine A1 receptor expressed in Flp-In-CHO cells assessed as induction of positive change of cellular impedance at 1 uM incubated for 2 hrs by xCELLigence real-time cell analysis; format: cell-based; conditions: filed as agonist
Procedure, shortened: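 A1AR-FlpInCHO cells were serum-starved for about 18 h and equilibrated for at least 1 h at 37°C. 1 µM agonist or vehicle was added and impedance was recorded at 15 s intervals. […] Three experiments in duplicate.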

[3] = tested on: Flp-In-CHO; experiment: Stimulation of ERK1/2 phosphorylation in Flp-In-CHO cells incubated for 5 mins; format: cell-based; conditions: Cricetulus griseus
Procedure, shortened: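 A1AR-FlpInCHO cells were seeded at 4×10^4/well and serum-starved for about 18 h. Cells were stimulated with agonist for 5 min at 37°C, then lysed, and pERK1/2 was detected by SureFire. […] Curves were fitted for pEC50 and Emax. Three experiments in duplicate.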

[4] = tested on: Flp-In-CHO; experiment: Effect on forskolin-induced cAMP accumulation in Flp-In-CHO cells incubated for 30 mins by LANCE cAMP detection assay; format: functional, cell-based; conditions: Cricetulus griseus
[5] = biological target: T1, Adenosine receptor A1 (Homo sapiens); experiment: Binding affinity to human adenosine A1 receptor expressed in Flp-In-CHO cell membranes assessed as basal [35S]GTP-gamma-S incorporation level at 10 uM incubated for 40 mins followed by washing by liquid scintillation counting; conditions: Cell membrane; procedure, shortened: as §1
[6] = biological target: T1, Adenosine receptor A1 (Homo sapiens); experiment: Binding affinity to human adenosine A1 receptor expressed in Flp-In-CHO cell membranes assessed as [3H]DPCPX binding level at 10 uM incubated for 1 hr followed by washing by liquid scintillation counting based equilibrium radioligand binding assay; conditions: Cell membrane
Procedure, shortened: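 Membranes from A1AR-FlpInCHO cells were pre-incubated with 10 µM ligand in PBS with 1 unit ADA for 1 h at 37°C. They were then washed 3× with PBS, with 1 h at 37°C between washes, and resuspended in HME buffer. [3H]DPCPX at 0.1–12 nM was bound for 1 h at 37°C, filtered and β-counted. Nonspecific binding was defined with 1 µM SLV320. Results are expressed as % of buffer-pretreated Bmax, from three experiments in duplicate.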

[7] = biological target: T1, Adenosine receptor A1 (Homo sapiens); conditions: Sf9, Cell membrane, filed as agonist, dose 10.0 µM, time 30.0 min
[8] = biological target: T1, Adenosine receptor A1 (Homo sapiens); experiment: Binding affinity to human adenosine A1 receptor expressed in Sf9 cells assessed protein melting temperature at 10 uM incubated for 30 mins by Thermo-fluor assay; format: cell membranes; conditions: Cell membrane, filed as agonist
Procedure, shortened: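 Human A1AR was purified from Sf9 cells in LMNG/CHS. 0.2 µg receptor was incubated with 10 µM compound for 20 h at 4°C in HEPES pH 7.5 buffer with ADA. CPM dye at 10 µM final was added for 30 min at rt. The sample was heated from 4 to 80°C in 3° steps, holding 90 s each, and fluorescence was read at 380/470 nm to derive Tm. Three experiments in duplicate.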

[9] = biological target: T2, Adenosine receptor A2b (Homo sapiens, UniProt P29275); experiment: Irreversible agonist activity at human adenosine A2B receptor expressed in Flp-In-CHO cells assessed as effect on forskolin-induced cAMP accumulation incubated for 30 mins by LANCE cAMP detection assay; format: functional, cell-based
T2 sequence (P29275 whole entry): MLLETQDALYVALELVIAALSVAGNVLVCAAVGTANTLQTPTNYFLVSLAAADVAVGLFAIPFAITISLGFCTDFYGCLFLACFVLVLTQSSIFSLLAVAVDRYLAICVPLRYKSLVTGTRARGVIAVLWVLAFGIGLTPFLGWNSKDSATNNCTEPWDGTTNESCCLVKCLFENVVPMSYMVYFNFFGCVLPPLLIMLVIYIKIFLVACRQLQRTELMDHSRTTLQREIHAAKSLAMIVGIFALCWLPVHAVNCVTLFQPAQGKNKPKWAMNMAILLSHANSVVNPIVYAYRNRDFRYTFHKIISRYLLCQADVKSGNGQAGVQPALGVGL
Procedure, shortened: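 A2BAR-FlpInCHO cells in stimulation buffer with rolipram were exposed to agonist with no preincubation, then stopped with ethanol, lysed, and cAMP was detected by LANCE. Three to four experiments in duplicate.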

[10] = biological target: T3, Adenosine receptor A1 (Homo sapiens, UniProt P30542); experiment: Irreversible agonist activity at human adenosine A1 receptor expressed in Flp-In-CHO cells assessed as effect on forskolin-induced cAMP accumulation incubated for 30 mins by LANCE cAMP detection assay; format: functional, cell-based
T3 sequence (P30542 whole entry): T1 sequence (whole entry)
Procedure, shortened: (§2)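 For Gi/o-coupled A1 or A3 FlpInCHO cells, cells were preincubated for 30 min at 37°C in stimulation buffer containing 10 µM rolipram. Agonist (10 pM–10 µM) was then added with 3 µM forskolin for 30 min at 37°C. The reaction was stopped with ethanol, cells were lysed, and cAMP was read by LANCE TR-FRET. Three to four experiments in duplicate.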

[11] = biological target: T1, Adenosine receptor A1 (Homo sapiens); experiment: Irreversible agonist activity at human adenosine A1 receptor expressed in Flp-In-CHO cells assessed as induction of positive change of cellular impedance at 1 uM incubated for 1.5 hrs followed by addition of 1 uM A1AR selective antagonist SLV320 by xCELLigence real-time cell analysis; format: cell-based; conditions: filed as agonist
Procedure, shortened: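 A1AR-FlpInCHO cells were seeded at 4×10^4/well, serum-starved for about 18 h, and equilibrated in the impedance reader for at least 1 h at 37°C. Cells were exposed to 1 µM agonist and impedance was recorded every 15 s. After about 1.5–1.7 h, 1 µM SLV320 was added and recording continued. […] Three experiments in duplicate.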

[12] = biological target: T3, Adenosine receptor A1; experiment: Irreversible agonist activity at human adenosine A1 receptor expressed in Flp-In-CHO cells assessed as stimulation of ERK1/2 phosphorylation incubated for 5 mins; format: cell-based
[13] = biological target: T4, Adenosine receptor A3 (Homo sapiens, UniProt P0DMS8); experiment: Irreversible agonist activity at human adenosine A3 receptor expressed in Flp-In-CHO cells assessed as effect on forskolin-induced cAMP accumulation incubated for 30 mins by LANCE cAMP detection assay; format: functional, cell-based
T4 sequence (P0DMS8 whole entry): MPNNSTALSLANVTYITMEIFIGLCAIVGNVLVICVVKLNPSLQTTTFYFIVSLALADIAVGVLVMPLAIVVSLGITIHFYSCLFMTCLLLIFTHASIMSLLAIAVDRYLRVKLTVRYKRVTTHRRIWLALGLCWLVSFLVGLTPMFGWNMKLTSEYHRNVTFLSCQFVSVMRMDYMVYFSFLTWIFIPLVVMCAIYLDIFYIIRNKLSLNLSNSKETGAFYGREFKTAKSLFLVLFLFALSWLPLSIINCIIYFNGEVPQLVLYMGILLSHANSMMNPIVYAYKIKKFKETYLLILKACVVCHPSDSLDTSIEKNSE
Procedure, shortened: as §2, with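 “TR-FRET. […]” for “TR-FRET.”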

[14] = biological target: Adenosine receptor A2a (Homo sapiens, UniProt P29274); experiment: Irreversible agonist activity at human adenosine A2A receptor expressed in Flp-In-CHO cells assessed as effect on forskolin-induced cAMP accumulation incubated for 30 mins by LANCE cAMP detection assay; format: functional, cell-based
Sequence of Adenosine receptor A2a (P29274 whole entry): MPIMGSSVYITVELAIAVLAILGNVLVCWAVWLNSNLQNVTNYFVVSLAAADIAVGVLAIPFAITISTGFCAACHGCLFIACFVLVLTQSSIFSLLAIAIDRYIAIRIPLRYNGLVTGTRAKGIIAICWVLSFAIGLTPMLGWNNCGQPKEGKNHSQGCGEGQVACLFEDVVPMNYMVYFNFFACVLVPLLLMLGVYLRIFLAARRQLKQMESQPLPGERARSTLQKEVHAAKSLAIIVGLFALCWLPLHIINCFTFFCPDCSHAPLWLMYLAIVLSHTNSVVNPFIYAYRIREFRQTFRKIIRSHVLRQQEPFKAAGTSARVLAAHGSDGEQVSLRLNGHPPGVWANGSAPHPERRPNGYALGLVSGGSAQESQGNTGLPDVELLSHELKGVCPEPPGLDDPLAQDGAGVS

O[C@H]1CC[C@H](Nc2nc(-c3ccccc3)nc3[nH]ccc23)CC1
Activity ([1]; filed as agonist): 37%

CCNC(=O)[C@H]1O[C@@H](n2cnc3c(N)ncnc32)[C@H](O)[C@@H]1O
Activity [2]: Active | Activity [3]: inactive | Activity [4]: inactive | Activity [5]: 57% | Activity [6]: 108% | ΔTm [7]: 4 °C | Tm [8]: 38.7 °C | Activity [1]: 99%

OC[C@H]1O[C@@H](n2cnc3c(Nc4ccc(CN=C=S)cc4)ncnc32)[C@H](O)[C@@H]1O
EC50 [9]: 708 nM | Activity [2]: Active | Activity [3]: inactive | EC50 [10]: 269 nM | Activity [4]: inactive | Activity [11]: Active | EC50 [12]: 20 nM | EC50 [13]: 347 nM | Tm [8]: 42.7 °C | EC50 [14]: 646 nM

OC[C@H]1O[C@@H](n2cnc3c(NCCCCCCN=C=S)ncnc32)[C@H](O)[C@@H]1O
Activity [3]: inactive

OC[C@H]1O[C@@H](n2cnc3c(Nc4ccc(CNC(=S)Nc5ccc(N=C=S)cc5)cc4)ncnc32)[C@H](O)[C@@H]1O
EC50 [9]: 224 nM | Activity [2]: Active | Activity [3]: inactive | EC50 [10]: 55 nM | Activity [4]: inactive | Activity [5]: 124% | Activity [11]: Active | EC50 [12]: 1.58 nM | Activity ([6]; filed as agonist): 8% | EC50 [13]: 44.7 nM | Tm [8]: 46.6 °C | EC50 [14]: 67.6 nM | Activity ([1]; filed as agonist): Active

CCCn1c(=O)c2nc(C3CCCC3)[nH]c2n(CCCOC(=O)c2ccc(S(=O)(=O)F)cc2)c1=O
Activity ([5]; filed as agonist): 37% | Activity ([6]; filed as agonist): 2% | Activity ([1]; filed as agonist): 32%

O=C(NCc1ccc(Nc2ncnc3c2ncn3[C@@H]2O[C@H](CO)[C@@H](O)[C@H]2O)cc1)C1=CC2C=CC1CC2 (stereo partly drawn)
Activity [2]: Active | Activity [3]: inactive | EC50 [12]: 1.58 nM

O=C(NCCCCCCNc1ncnc2c1ncn2[C@@H]1O[C@H](CO)[C@@H](O)[C@H]1O)c1ccc(S(=O)(=O)F)cc1
Activity [3]: inactive

OC[C@H]1O[C@@H](n2cnc3c(NCCCCCCNC(=S)Nc4ccc(N=C=S)cc4)ncnc32)[C@H](O)[C@@H]1O
Activity [3]: inactive

O=C(NCCCCCCCCCCNc1ncnc2c1ncn2[C@@H]1O[C@H](CO)[C@@H](O)[C@H]1O)C1=CC2C=CC1CC2 (stereo partly drawn)
Activity [3]: inactive | EC50 [12]: 25.1 nM

OC[C@H]1O[C@@H](n2cnc3c(NCCN=C=S)ncnc32)[C@H](O)[C@@H]1O
Activity [3]: inactive | EC50 [12]: 158 nM

O=C(NCc1ccc(Nc2ncnc3c2ncn3[C@@H]2O[C@H](CO)[C@@H](O)[C@H]2O)cc1)c1ccc(S(=O)(=O)F)cc1
EC50 [9]: 117 nM | Activity [2]: Active | Activity [3]: inactive | EC50 [10]: 0.912 nM | Activity [4]: inactive | Activity [5]: 134% | Activity [11]: Active | EC50 [12]: 1 nM | Activity ([6]; filed as agonist): 16% | EC50 [13]: 135 nM | Tm [8]: 46.7 °C | Activity ([1]; filed as agonist): Active

O=C(NCCNc1ncnc2c1ncn2[C@@H]1O[C@H](CO)[C@@H](O)[C@H]1O)C1=CC2C=CC1CC2 (stereo partly drawn)
Activity [3]: inactive

O=C(NCCCCCCNc1ncnc2c1ncn2[C@@H]1O[C@H](CO)[C@@H](O)[C@H]1O)C1=CC2C=CC1CC2 (stereo partly drawn)
Activity [3]: inactive | EC50 [12]: 15.8 nM

OC[C@H]1O[C@@H](n2cnc3c(NCCCCCCCCCCN=C=S)ncnc32)[C@H](O)[C@@H]1O
Activity [2]: Active | Activity [3]: inactive | EC50 [12]: 79.4 nM

OC[C@H]1O[C@@H](n2cnc3c(NCCCCCCCCCCNC(=S)Nc4ccc(N=C=S)cc4)ncnc32)[C@H](O)[C@@H]1O
Activity [3]: inactive

O=C(NCCCCCCCCCCNc1ncnc2c1ncn2[C@@H]1O[C@H](CO)[C@@H](O)[C@H]1O)c1ccc(S(=O)(=O)F)cc1
Activity [3]: inactive

OC[C@H]1O[C@@H](n2cnc3c(NCCNC(=S)Nc4ccc(N=C=S)cc4)ncnc32)[C@H](O)[C@@H]1O
Activity [3]: inactive | Activity [11]: Active | EC50 [12]: 3.16 nM
